Assay results published in ChEMBL document CHEMBL3612002, “Identification of A Novel Small-Molecule Binding Site of the Fat Mass and Obesity Associated Protein (FTO)” (J Med Chem, 2015).
Blank lines part the entries; values can stand above or below the molecule they belong to. Activity calls are given as the source filed them. The rule behind the calls is not given here.

Columns and labels:
[1] = target: T1, Alpha-ketoglutarate-dependent dioxygenase FTO (Homo sapiens, UniProt Q9C0B1); assay: Inhibition of FTO (unknown origin) (31 to 505 residues) expressed in Escherichia coli BL21 (DE3) cells assessed as reduction in 3-meT substrate demethylation by measuring demethylation ratio at 80 uM incubated for 17 hrs at 16 degC by HPLC method; set-up: scale not given: the % may be the effect or the level left
Outline: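 Preliminary screen with FTO and 3meT substrate (0.1 mg/mL stock) in MES, FeSO4, αKG and L-ascorbate; inhibitor added from a 4 mM DMSO stock, with DMSO alone as control. Incubated 17 h at 16 °C, centrifuged, then analysed by C18 reverse-phase HPLC (water/methanol gradient). Demethylated fraction of substrate reported.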
Target sequence in this assay (Q9C0B1 whole entry, looked up, the tested form may be a part): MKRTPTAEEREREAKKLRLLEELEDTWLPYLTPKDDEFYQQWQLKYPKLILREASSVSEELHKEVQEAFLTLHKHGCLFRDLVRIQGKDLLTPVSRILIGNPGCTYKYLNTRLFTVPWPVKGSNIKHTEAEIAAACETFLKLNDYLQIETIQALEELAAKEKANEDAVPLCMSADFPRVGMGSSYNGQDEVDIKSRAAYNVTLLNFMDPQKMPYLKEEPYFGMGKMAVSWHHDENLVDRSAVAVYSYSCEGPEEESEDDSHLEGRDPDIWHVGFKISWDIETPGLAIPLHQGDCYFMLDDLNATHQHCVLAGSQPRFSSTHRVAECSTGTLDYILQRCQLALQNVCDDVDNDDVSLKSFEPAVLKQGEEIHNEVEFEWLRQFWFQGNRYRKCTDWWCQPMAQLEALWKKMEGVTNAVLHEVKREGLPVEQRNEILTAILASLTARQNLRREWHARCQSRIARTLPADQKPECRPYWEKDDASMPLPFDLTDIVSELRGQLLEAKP

[2] = target: T1, Alpha-ketoglutarate-dependent dioxygenase FTO; assay: Binding affinity to FTO (unknown origin) (31 to 505 residues) expressed in Escherichia coli BL21 (DE3) by ITC method
Outline: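 ITC at 25 °C. Cell contained 140 μM FTO (residues 31–505, His/Ni-resin and ion-exchange purified from E. coli BL21(DE3) after IPTG induction) in 25 mM HEPES pH 7.5, 100 mM NaCl, 10 mM β-mercaptoethanol, 10% DMSO. Titrant was the same buffer with 1.5 mM ligand, given as one 0.4 μL then 2.0 μL injections every 150 s at 750 rpm. Buffer-only dilution heats subtracted before fitting Kd.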
Target sequence in this assay (Q9C0B1 whole entry, the tested form may be a part): as the sequence (Q9C0B1 whole entry, looked up, the tested form may be a part) above

[3] = Cytotoxicity against mouse 3T3L1 cells assessed as effect on cell morphology at 1 to 20 uM incubated for 8 days; type: cell-based; conditions: 3t3-l1, 192 h
Outline: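 3T3-L1 preadipocytes were exposed to 1, 10 or 20 μM for 8 days. Cell health was judged from morphology.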

[4] = target: Alpha-ketoglutarate-dependent dioxygenase FTO (Mus musculus) (UniProt Q8BGW1); assay: Inhibition of FTO in mouse 3T3L1 cells increase in […] m6A modified mRNA levels at 10 uM incubated for 48 hrs by dot blot method; type: cell-based; conditions: 3T3-L1
Outline: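 3T3-L1 preadipocytes stably transfected with empty pcDNA3.1, WT-FTO or R96Q-FTO were grown in high-glucose DMEM/10% FBS. Post-confluent cells were differentiated 48 h with insulin, dexamethasone and IBMX, then given 10 μM compound plus insulin for 48 h. mRNA m6A was quantified as relative integrated optical density; mean ± SEM, n = 4.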

[5] = test system: Alpha-ketoglutarate-dependent dioxygenase FTO (Homo sapiens), Q9C0B1 [R96Q]; conditions: 3T3-L1, 10 uM
[6] = target: T1, Alpha-ketoglutarate-dependent dioxygenase FTO; conditions: BL21-DE3, 80 uM
Target sequence in this assay (Q9C0B1 whole entry, looked up, the tested form may be a part): as above

[7] = target: T1, Alpha-ketoglutarate-dependent dioxygenase FTO; conditions: 3T3-L1, 10 uM
Target sequence in this assay (Q9C0B1 whole entry, looked up, the tested form may be a part): as above

[8] = target: T1, Alpha-ketoglutarate-dependent dioxygenase FTO; assay: biochemical
Target sequence in this assay (Q9C0B1 whole entry, the tested form may be a part): as the sequence (Q9C0B1 whole entry, looked up, the tested form may be a part) above

Alpha-ketoglutarate-dependent dioxygenase FTO (Homo sapiens), Q9C0B1 [R96Q], sequence (Q9C0B1 whole entry R96Q): as the sequence (Q9C0B1 whole entry, looked up, the tested form may be a part) above, with R96Q counted along it
Alpha-ketoglutarate-dependent dioxygenase FTO (Mus musculus), sequence (Q8BGW1 whole entry): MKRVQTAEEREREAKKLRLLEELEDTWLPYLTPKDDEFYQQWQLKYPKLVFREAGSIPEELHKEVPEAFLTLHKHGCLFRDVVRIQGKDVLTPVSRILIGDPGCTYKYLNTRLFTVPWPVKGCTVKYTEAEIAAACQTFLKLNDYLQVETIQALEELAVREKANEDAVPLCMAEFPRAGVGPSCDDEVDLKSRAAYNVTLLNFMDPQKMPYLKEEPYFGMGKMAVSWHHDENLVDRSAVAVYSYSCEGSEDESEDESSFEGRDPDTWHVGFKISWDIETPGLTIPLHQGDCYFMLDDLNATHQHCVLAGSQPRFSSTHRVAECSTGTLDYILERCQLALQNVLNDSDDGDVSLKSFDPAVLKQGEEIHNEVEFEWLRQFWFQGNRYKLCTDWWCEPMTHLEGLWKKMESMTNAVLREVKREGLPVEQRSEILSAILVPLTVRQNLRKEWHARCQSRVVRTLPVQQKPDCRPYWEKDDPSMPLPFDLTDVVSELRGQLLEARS

SMILES: O=C(Nc1cc(Cl)c(O)cc1O)C1(c2ccc(Br)cc2)CCC1
- Activity [1]: 31.3%

SMILES: O=C(Nc1cc(Cl)c(O)cc1O)C1(c2ccccc2Br)CCC1
- Activity [1]: 21.6%

SMILES: O=C(Nc1cc(Cl)c(O)cc1O)C1(c2ccc([N+](=O)[O-])cc2)CCC1
- Activity [1]: 46.9%

SMILES: O=C(Nc1cc(Cl)c(O)cc1O)C1(c2c(F)cccc2F)CCC1
- Activity [1]: 15.2%

SMILES: O=C(Nc1cc(Cl)c(O)cc1O)C1(c2ccccc2)CCC1
- Activity [1]: 14.4%
- Kd [2]: 13 µM
- Activity [3]: Non-toxic
- inhibition [4]: Active
- inhibition [5]: Active
- inhibition [6]: Dose-dependent effect
- inhibition [7]: Active
- IC50 [8]: 4.95 µM

SMILES: O=C(Nc1cc(Cl)c(O)cc1O)C1(c2cccc(Br)c2)CCC1
- Activity [1]: 18.7%

SMILES: O=C(Nc1cc(Cl)c(O)cc1O)C1(c2cccc3ccccc23)CCC1
- Activity [1]: 39%

SMILES: O=C(Nc1cc(Cl)c(O)cc1O)C1(c2ccc([N+](=O)[O-])cc2[N+](=O)[O-])CCC1
- Activity [1]: 26.1%

SMILES: O=C(Nc1cc(Cl)c(O)cc1O)C1(c2c(Cl)cccc2Cl)CCC1
- Activity [1]: 15.4%

SMILES: O=C(Nc1cc(Cl)c(O)cc1O)C1(c2ccc(Cl)cc2)CCC1
- Activity [1]: 29.2%

SMILES: O=C(Nc1cc(Cl)c(O)cc1O)C1(c2cccc(Cl)c2)CCC1
- Activity [1]: 16.9%

SMILES: O=C(Nc1cc(Cl)c(O)cc1O)C1(c2cccc(O)c2)CCC1
- Activity [1]: 25.8%

The next lines start with the values.

- Activity [1]: 61.9%
SMILES: O=C(Nc1cc(Cl)c(O)cc1O)C1(c2cc(C(F)(F)F)cc(C(F)(F)F)c2)CCC1

- Activity [1]: 29.8%
SMILES: O=C(Nc1cc(Cl)c(O)cc1O)C1(c2cccc(C(F)(F)F)c2)CCC1

- Activity [1]: 18.2%
SMILES: CCCCc1cccc(C2(C(=O)Nc3cc(Cl)c(O)cc3O)CCC2)c1

- Activity [1]: 17.8%
SMILES: O=C(Nc1cc(Cl)c(O)cc1O)C1(c2ccc(O)cc2)CCC1

- Activity [1]: 16.9%
SMILES: O=C(Nc1cc(Cl)c(O)cc1O)C1(c2ccccc2Cl)CCC1

- Activity [1]: 22.2%
SMILES: CCCCc1ccc(C2(C(=O)Nc3cc(Cl)c(O)cc3O)CCC2)cc1

- Activity [1]: 18.4%
SMILES: O=C(Nc1cc(Cl)c(O)cc1O)C1(c2ccc3ccccc3c2)CCC1

- Activity [1]: 17.3%
SMILES: O=C(Nc1cc(Cl)c(O)cc1O)C1(c2cccc(Oc3ccccc3)c2)CCC1
